We go through one compound from ChEMBL document CHEMBL4359903, “1,2,4-Oxadiazole derivatives targeting EGFR and c-Met degradation in TKI resistant NSCLC” (Eur J Med Chem, 2019).

Each structure is given as a SMILES string. Calls of active or inactive are those of the source. The calls are words filed in the database; no cut-off is given here.

Assay [1] deals with NCI-H1975. Briefly: Antitumor activity against human NCI-H1975 cells harbouring EGFR L858R/T790M double mutant xenografted in orally dosed athymic Nude-Foxn1nu BALB/c mouse assessed as tumor growth inhibition administered once daily via gavage for 20 days measured twice a week by caliper method. The class given is functional, organism-based. An outline of the steps:
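Female Balb/c nude mice, 5 weeks old, injected subcutaneously in the right flank with 10^6 H1975 cells in 0.1 ml. Randomized at about 50 mm3, n = 8 per group. Gavaged once daily for 20 days with vehicle (10% DMSO/0.1% Tween 80/0.5% methylcellulose in sterile water) or 50 or 150 mg/kg. Calipers, V = width² × length × 0.52; volume and body weight twice weekly; Student's t-test.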
(In xenograft studies the graft and the host belong to different species.)

For assay [2], the system named is Epidermal growth factor receptor (Homo sapiens), P00533 [L858R,T790M]. Briefly: Induction of EGFR L858R/T790M double mutant degradation in human NCI-H1975 cells assessed as reduction in Akt phosphorylation at 0.2 to 0.6 uM incubated for 48 hrs by Western blot analysis. The class given is cell-based. In short, it runs like this: (§1)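 After 48 h treatment, cells were scraped and lysed in 1% SDS, 50 mM Tris-HCl pH 8.0, 10 mM EDTA with protease and phosphatase inhibitors. Lysates sonicated, protein measured by BCA, equal amounts run on SDS-PAGE and blotted to nitrocellulose. Primary antibodies (EGFR, c-Met, S473-Akt, Akt, GAPDH) used at 1:1000 overnight at 4 °C, HRP secondaries at 1:5000, ECL detection.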

In assay [3] the test system is A549. Kind of assay: Antiproliferative activity against wild type human A549 cells assessed as reduction in cell viability incubated for 72 hrs by MTT assay. The class given is functional, cell-based. Conditions: A549, 72 h. For orientation: Tetrazolium dyes change colour on reduction, which living cells bring about.
Assay [4] concerns Epidermal growth factor receptor (Homo sapiens), P00533 [G719A,T790M]. Kind of assay: Induction of EGFR G719A/T790M mutant degradation in human CL97 cells assessed as reduction in Akt phosphorylation at 0.4 to 0.8 uM incubated for 48 hrs by Western blot analysis. The class given is cell-based. An outline of the steps:
as §1

In assay [5] the target is Hepatocyte growth factor receptor (Homo sapiens) (UniProt P08581). Kind of assay: Induction of c-MET degradation in human PC9 cells harbouring EGFR delE746-A750 assessed as reduction in c-Met expression at 0.2 to 0.6 uM incubated for 48 hrs by Western blot analysis. The class given is cell-based. An outline of the steps:
as §1

Assay [6] can be described thus: Antiproliferative activity against human CL68 cells harbouring EGFR delE746-A750/T790M mutant assessed as reduction in cell viability incubated for 72 hrs by MTT assay. It is filed as functional, cell-based.
In assay [7] the test system is CL97. Kind of assay: Antiproliferative activity against human CL97 cells harbouring EGFR G719A/T790M mutant assessed as reduction in cell viability incubated for 72 hrs by MTT assay. It is filed as functional, cell-based. Conditions: CL97, 72 h.
Assay [8] deals with A549. Briefly: Antiproliferative activity against wild type human A549 cells assessed as reduction in cell viability incubated for 48 hrs by MTT assay. It is filed as functional, cell-based. As to conditions: A549, 48 h. In short, it runs like this: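 Cells seeded at 5000 per well in 10% FBS and left overnight, then exposed to agent or DMSO in 5% FBS for 48 h. MTT added for 1 h, dye dissolved in DMSO, absorbance read at 570 nm. Viability given as percent of vehicle control. At least three independent experiments, means ± SD.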

Assay [9] deals with CL97. Briefly: Cell cycle arrest in human CL97 cells harbouring EGFR G719A/T790M mutant assessed as increase in cells accumulation at G2/M phase at 0.4 to 0.8 uM incubated for 48 hrs by propidium iodide based flow cytometry. The class given is functional. An outline of the steps:
(§2)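 Cells plated at 3 × 10^5 per 6-cm dish and left overnight, then treated for 24 h and 48 h. Pellets fixed in 70% ethanol and stained with 40 µg/ml propidium iodide plus 20 µg/ml RNase A, 30 min on ice in the dark. DNA content read on a FACSCalibur flow cytometer.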
A general note: In flow cytometry, cells or beads pass a laser one at a time.

Assay [10] has as its target Epidermal growth factor receptor (Homo sapiens) (UniProt P00533). Kind of assay: Induction of EGFR degradation in human MDA-MB-231 cells assessed as reduction in EGFR expression incubated for 48 hrs by immunoblot analysis. It is filed as cell-based. An outline of the steps:
as §1

The target of assay [11] is Hepatocyte growth factor receptor (Homo sapiens) (UniProt P08581). Briefly: Induction of c-MET degradation in human CL97 cells harbouring EGFR G719A/T790M assessed as reduction in c-Met expression at 0.2 to 0.6 uM incubated for 48 hrs by Western blot analysis. The class given is cell-based. In short, it runs like this:
as §1

For assay [12] the target is unchanged. Kind of assay: Effect on c-MET degradation in wild type human A549 cells assessed as reduction in c-Met mRNA expression at 0.2 to 0.6 uM incubated for 48 hrs by RT-PCR analysis. The class given is cell-based. In short, it runs like this: (§3)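 Total RNA extracted with TRIzol from H1975 and A549 cells treated at 0.2–0.6 µM. EGFR and c-Met mRNA assessed by RT-PCR.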

Assay [13] has as its target Epidermal growth factor receptor (Homo sapiens) (UniProt P00533). Briefly: Inhibition of EGFR in wild type human A549 cells assessed as reduction in Akt phosphorylation at 0.2 to 0.6 uM incubated for 48 hrs by Western blot analysis. It is filed as cell-based. An outline of the steps:
as §1

Assay [14] relates to Epidermal growth factor receptor (Homo sapiens), P00533 [L858R,T790M]. Kind of assay: Induction of EGFR L858R/T790M double mutant degradation in human NCI-H1975 cells assessed as change in EGFR expression at 0.2 to 0.6 uM incubated for 48 hrs by RT-PCR analysis. The class given is cell-based. An outline of the steps: as §3
Assay [15] relates to NCI-H1975. Kind of assay: Antitumor activity against human NCI-H1975 cells harbouring EGFR L858R/T790M double mutant xenografted in athymic Nude-Foxn1nu BALB/c mouse assessed as tumor growth inhibition at 50 mg/kg, po administered once daily via gavage for 20 days measured twice a week by caliper method relative to control. Conditions: 480 h, read-out: TGI. It is filed as functional.

Assay [16] concerns the target Hepatocyte growth factor receptor (Homo sapiens) (UniProt P08581). Briefly: Induction of c-MET degradation in human NCI-H1975 cells harbouring EGFR L858R/T790M double assessed as reduction in c-Met expression at 0.2 to 0.6 uM incubated for 48 hrs by Western blot analysis. The class given is cell-based. An outline of the steps: as §1
The subject of a further assay is MDA-MB-231. Kind of assay: Antiproliferative activity against human MDA-MB-231 cells assessed as reduction in cell viability incubated for 72 hrs by MTT assay. It is filed as functional, cell-based. As to conditions: MDA-MB-231, 72 h. In short, it runs like this:
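MTT viability assay after 72 h of drug exposure. Cells seeded at 5000 per well in 10% FBS and left overnight, then treated in 5% FBS. MTT added for 1 h, dye dissolved in DMSO, absorbance read at 570 nm. Viability given relative to vehicle-treated cells.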

Assay [17] relates to Epidermal growth factor receptor (Homo sapiens), P00533 [UNDEFINED MUTATION]. Kind of assay: Induction of EGFR E746-A750 deletion mutant degradation in human PC9 cells assessed as reduction in Akt phosphorylation at 0.4 to 0.8 uM incubated for 48 hrs by Western blot analysis. It is filed as cell-based. As to conditions: 0.2 to 0.6 uM, in the assay text read “0.2 to 0.6 uM” for “0.4 to 0.8 uM”. An outline of the steps:
as §1

For a further assay, the species on record is Homo sapiens. Kind of assay: Cell cycle arrest in human CL68 cells harbouring EGFR delE746-A750/T790M mutant assessed as increase in cells accumulation at G2/M phase at 0.4 to 0.8 uM incubated for 48 hrs by propidium iodide based flow cytometry. It is filed as functional. An outline of the steps:
as §2

The test system of assay [18] is NCI-H1975. Briefly: Antiproliferative activity against human NCI-H1975 cells harbouring EGFR L858R/T790M double mutant assessed as reduction in cell viability incubated for 72 hrs by MTT assay. The class given is functional, cell-based. As to conditions: NCI-H1975, 72 h.

Chain of Hepatocyte growth factor receptor (Homo sapiens) (P08581 whole entry): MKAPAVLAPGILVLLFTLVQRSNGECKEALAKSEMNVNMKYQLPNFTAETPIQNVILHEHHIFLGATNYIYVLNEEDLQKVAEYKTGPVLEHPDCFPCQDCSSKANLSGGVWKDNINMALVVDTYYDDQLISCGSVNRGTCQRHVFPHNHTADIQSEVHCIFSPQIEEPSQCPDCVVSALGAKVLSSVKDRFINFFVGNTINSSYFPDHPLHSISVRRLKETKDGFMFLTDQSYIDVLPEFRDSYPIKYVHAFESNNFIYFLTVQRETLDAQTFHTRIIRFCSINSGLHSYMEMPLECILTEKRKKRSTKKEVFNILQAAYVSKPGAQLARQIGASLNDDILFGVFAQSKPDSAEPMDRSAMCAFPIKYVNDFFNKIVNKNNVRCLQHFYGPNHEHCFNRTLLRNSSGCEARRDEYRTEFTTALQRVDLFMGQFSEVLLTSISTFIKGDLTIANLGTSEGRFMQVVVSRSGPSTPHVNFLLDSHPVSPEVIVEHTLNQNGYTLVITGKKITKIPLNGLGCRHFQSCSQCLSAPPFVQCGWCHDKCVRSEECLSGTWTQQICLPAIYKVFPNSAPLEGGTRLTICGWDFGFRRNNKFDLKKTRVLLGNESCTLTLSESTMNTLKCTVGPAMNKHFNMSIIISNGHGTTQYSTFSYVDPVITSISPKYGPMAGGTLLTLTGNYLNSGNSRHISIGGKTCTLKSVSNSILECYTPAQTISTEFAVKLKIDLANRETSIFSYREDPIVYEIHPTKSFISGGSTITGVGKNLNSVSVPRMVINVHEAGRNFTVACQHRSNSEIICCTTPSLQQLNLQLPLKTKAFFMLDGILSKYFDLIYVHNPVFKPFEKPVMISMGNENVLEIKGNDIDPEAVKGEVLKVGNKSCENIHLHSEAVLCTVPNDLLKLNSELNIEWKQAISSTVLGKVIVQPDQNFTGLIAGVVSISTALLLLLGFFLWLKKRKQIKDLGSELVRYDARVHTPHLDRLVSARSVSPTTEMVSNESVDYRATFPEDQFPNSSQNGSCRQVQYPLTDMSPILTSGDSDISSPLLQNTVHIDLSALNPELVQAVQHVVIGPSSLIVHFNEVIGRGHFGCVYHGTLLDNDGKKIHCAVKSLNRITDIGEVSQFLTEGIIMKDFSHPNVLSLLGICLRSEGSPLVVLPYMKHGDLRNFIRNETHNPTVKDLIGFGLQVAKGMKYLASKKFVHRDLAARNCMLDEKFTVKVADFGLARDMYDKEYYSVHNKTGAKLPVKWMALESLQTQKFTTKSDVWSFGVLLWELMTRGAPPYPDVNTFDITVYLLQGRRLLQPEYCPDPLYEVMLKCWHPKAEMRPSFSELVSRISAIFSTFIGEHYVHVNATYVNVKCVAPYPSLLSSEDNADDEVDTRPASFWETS

Broadly, the IC50 is the concentration needed to halve the response being measured. As to `O=C(Nc1cccc(-c2nc(-c3ccc(NC(=O)c4cccnc4)cc3Cl)no2)c1)Nc1ccc(NC(=O)C2CC2)c(C(F)(F)F)c1`, the TGI result in the assay on NCI-H1975 [1] is “Dose-dependent effect”. For the same compound, the result (in [2]; in assay [4]; in assay [5]; with CL97 [9]; in assay [10]; in [11]) was Active. In addition, the outcome (in [13]; in assay [16]; in assay [17]; in the assay filed under Homo sapiens) was Active. Also, the IC50 in the assay on A549 [3] was 200 nM; in assay [6] it was 400 nM; in the assay on CL97 [7], 500 nM; in the assay on A549 [8], 300 nM; with MDA-MB-231, 200 nM; with NCI-H1975 [18], 300 nM. Besides, the outcome in [12] and in [14] was inactive. Besides, in the assay with NCI-H1975 [15], the inhibition in vivo at 50 mg/kg fell in the range of 29 to 37%.
